In PMC9968262 (American Journal of Clinical Dermatology, 2022):
Values joined by “and” are separate entries in the source; they are usually repeats but may differ in a detail not shown here. Identical values can stand only once. Like-named read-outs stand apart in the source and are kept apart here. Values belong to the compound of their own block, whether it stands above or below them.

Tests used:
[1] = Phase I/IIa study; type: in vivo, human; settings: for plasma concentration, mean (SD): Day 28; for concentration at 24 h / concentration at 28 days: human, plasma, topical
Procedure, shortened: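 Cohort 2 was double-blind and vehicle-controlled: 0.15% or 0.5% cream once daily for 28 days. Patients had psoriasis for >6 months and ≤5% BSA involvement. Day 28 plasma was drawn before application and at 1, 2, 4, 6 and 24 h after the last dose. Parent and N-oxide were quantified by validated LC-MS/MS (LLOQ 0.100 ng/mL).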

[2] = DERMIS-1; type: in vivo, human; settings: for Week 4 extrapolated AUC24, h*ng/mL / Week 8 extrapolated AUC24, h*ng/mL: predose concentration x 24, mean (SD)
Procedure, shortened: (§1)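 Patients with chronic plaque psoriasis covering 2–20% BSA were randomized 2:1 (double-blind) to 0.3% cream or vehicle. Cream was applied once daily for 8 weeks, including to new lesions. Predose (Ctrough) plasma was sampled at Baseline, Week 4 and Week 8. Parent and N-oxide were measured by validated LC-MS/MS (LLOQ 0.100 ng/mL). AUC24 = observed predose concentration × 24.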

[3] = Phase I/IIa study; type: in vivo, human; settings: for skin samples with measurable (quantifiable) level: N = 27 skin samples; for Kp at 24 h / concentration at 24 h / concentration at 28 days: human, topical; for Kp at 24 h: skin (punch biopsy) / plasma; for concentration at 24 h / concentration at 28 days: skin (punch biopsy)
[4] = test system: phosphodiesterase 4 (PDE4); settings: active metabolite; cited from earlier work
[5] = cited from earlier work; for peak plasma concentration (Cmax): healthy volunteers; for elimination half-life: roflumilast administered orally
[6] = DERMIS-2; type: in vivo, human; settings: for Week 4 extrapolated AUC24, h*ng/mL / Week 8 extrapolated AUC24, h*ng/mL: predose concentration x 24, mean (SD)
Procedure, shortened: as §1

[7] = Maximal usage PK study; type: in vivo, human; settings: for steady state achieved by: plasma concentrations, roflumilast cream 0.3% once daily; for Tmax, h (min–max): plasma, Day 15, roflumilast cream 0.3% daily topical, mean (min–max)
Procedure, shortened: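 Open-label, single-arm, 2-week maximal-use study: 0.3% cream at 2 mg/cm2 once each evening to all plaques except the scalp. Subjects were adolescents 12–17 y (≥10% BSA) and adults (≥20% BSA), with IGA ≥3. Plasma was sampled predose and 1, 2, 4, 8 and 24 h post-dose on Days 1 and 15, plus 7, 14 and 21 days after the last dose. Analysis was LC-MS/MS (LLOQ 0.100 ng/mL) with noncompartmental linear trapezoidal methods.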

[8] = cited from earlier work
[9] = at 22 °C; cited from earlier work
[10] = oral 500 µg; cited from earlier work
[11] = age 6–11 years (N = 1), predose concentration x 24
[12] = age 12–17 years (N = 3), predose plasma (Ctrough), mean (SD)
[13] = age ≥ 18 years (N = 241), predose plasma (Ctrough), mean (SD)
[14] = multiple dosing of oral roflumilast 500 µg
[15] = age 6–11 years (N = 1), predose plasma (Ctrough)
[16] = age 12–17 years (N = 5), predose plasma (Ctrough), mean (SD)
[17] = age ≥ 18 years (N = 244), predose plasma (Ctrough), mean (SD)

plasma concentration, mean (SD) ([1]; roflumilast cream 0.15% (n = 21)): 5.44 [4.95] ng/mL
plasma concentration, mean (SD) ([1]; roflumilast cream 0.5% (n = 20)): 6.52 [4.04] ng/mL
Week 8 extrapolated AUC24 [2, 11]: 103 ng·h/mL
Week 4 extrapolated AUC24, h*ng/mL ([2]; age 12–17 years (N = 3)): 202 (91.2) h*ng/mL
Week 8 extrapolated AUC24, h*ng/mL ([2]; age 12–17 years (N = 3)): 209 (132) h*ng/mL
Week 4 conc., ng/mL [2, 12]: 8.42 (3.80) ng/mL
Week 8 conc., ng/mL [2, 12]: 8.71 (5.49) ng/mL
Week 4 extrapolated AUC24, h*ng/mL ([2]; age ≥ 18 years (N = 241)): 288 (310) h*ng/mL
Week 8 extrapolated AUC24, h*ng/mL ([2]; age ≥ 18 years (N = 241)): 242 (290) h*ng/mL
Week 4 conc., ng/mL [2, 13]: 11.8 (12.9) ng/mL
Week 8 conc. [2, 13]: 9.86 ng/mL and 9.9 ng/mL
skin samples with measurable (quantifiable) level [3]: only one sample
skin samples with measurable (quantifiable) level ([3]; listed as Roflumilast N-oxide): only one skin sample
skin concentrations lower than circulating plasma concentrations ([3]; skin LLOQ of 0.2 ng/g, cream 0.15% and 0.5%): at least 30 fold
Week 4 extrapolated AUC24 [6, 11]: 576 ng·h/mL
Week 8 extrapolated AUC24 [6, 11]: 614 ng·h/mL
Week 4 conc. [6, 15]: 24.0 ng/mL
Week 8 conc. [6, 15]: 25.6 ng/mL
Week 4 extrapolated AUC24, h*ng/mL ([6]; age 12–17 years (N = 5)): 84.6 (58.4) h*ng/mL
Week 8 extrapolated AUC24, h*ng/mL ([6]; age 12–17 years (N = 5)): 161 (174) h*ng/mL
Week 4 conc., ng/mL [6, 16]: 3.53 (2.44) ng/mL
Week 8 conc., ng/mL [6, 16]: 6.72 (7.24) ng/mL
Week 4 extrapolated AUC24, h*ng/mL ([6]; age ≥ 18 years (N = 244)): 294 (338) h*ng/mL
Week 8 extrapolated AUC24, h*ng/mL ([6]; age ≥ 18 years (N = 244)): 249 (308) h*ng/mL
Week 4 conc., ng/mL [6, 17]: 12.2 (14.1) ng/mL
Week 8 conc. [6, 17]: 10.2 ng/mL
steady state achieved by [7]: ≤ 15 days
Tmax, h (min–max) ([7]; adolescents 12–17 years): 16.5 (1.0–24.0) h
Tmax, h (min–max) ([7]; adults ≥18 years): 12.9 (0–24) h
roflumilast N-oxide plasma concentrations relative to roflumilast concentrations ([7]; repeat daily topical roflumilast cream 0.3%, steady state): eightfold
SMILES: O=C(Nc1c(Cl)c[n+]([O-])cc1Cl)c1ccc(OC(F)F)c(OCC2CC2)c1 [roflumilast N-oxide]
potency of N-oxide metabolite relative to roflumilast [4]: threefold less potent
systemic exposure of roflumilast N-oxide relative to roflumilast ([5]; intravenous administration of roflumilast): 7.4 times
peak plasma concentration (Cmax) [5, 14]: 21.7 ng/mL
systemic exposure of roflumilast N-oxide relative to roflumilast ([5]; oral administration of roflumilast): 12.4 times
elimination half-life [5]: 30 h

concentration at 24 h ([1]; 0.15 % cream): 1.15 ng/mL
concentration at 28 days ([1]; 0.15 % cream): 1.03 ng/mL
concentration at 24 h ([1]; 0.5 % cream): 0.805 ng/mL
concentration at 28 days ([1]; 0.5 % cream): 1.15 ng/mL
Week 8 extrapolated AUC24, h*ng/mL ([2]; age ≥ 18 years (N = 241)): 47.4 (58.3) h*ng/mL
Week 4 conc., ng/mL [2, 13]: 2.05 (2.83) ng/mL
skin samples with measurable (quantifiable) level [3]: All but one sample
Kp at 24 h ([3]; 0.15 % cream): 126
Kp at 24 h ([3]; 0.5 % cream): 61.8
concentration at 24 h ([3]; 0.15 % cream): 84 ng/mL
concentration at 28 days ([3]; 0.15 % cream): 120 ng/g
concentration at 24 h ([3]; 0.5 % cream): 51 ng/mL
concentration at 28 days ([3]; 0.5 % cream): 56.1 ng/g
steady state achieved by [7]: ≤ 15 days
peak-to-trough ratio (plasma) ([7]; steady state (Day 15), topical roflumilast cream 0.3%): 1.2
SMILES: O=C(Nc1c(Cl)cncc1Cl)c1ccc(OC(F)F)c(OCC2CC2)c1 [roflumilast]
logP [8]: 3.53
oral bioavailability ([5]; 500 µg oral dose): approximately 79%
time to absorption / peak levels after oral dose ([5]; 500 µg oral dose): about 1.25 h
time to absorption / peak levels after oral dose ([5]; 500 µg oral dose, listed as Roflumilast): 1 h
Cmax in COPD patients higher than in healthy volunteers [5, 14]: about 6%
peak plasma concentration (Cmax) [5, 14]: 6.01 ng/mL
peak-to-trough ratio ([5]; oral administration): greater than 10
elimination half-life [5]: 17 to 30 h and 17 h
water solubility [9]: 0.52 to 0.56 µg/mL
diarrhea (occurrence) [10]: 9.5%
nausea (occurrence) [10]: 4.7%
weight decreased (occurrence) [10]: 7.5%
